The values that follow come from ChEMBL document CHEMBL1131450, “Synthesis and antitumor evaluation of 2,5-disubstituted-indazolo[4, 3-gh]isoquinolin-6(2H)-ones (9-aza-anthrapyrazoles)” (J Med Chem, 1998).

Values after ≈ are worked out from the molar mass of the structure shown.

For one assay, the system named is LoVo/Dx (Homo sapiens). Description: cells.
The test system of assay [1] is P388. Format: functional, Mus musculus.
Assay [2] concerns LoVo. The assay can be described thus: Resistance index measured as the ratio of IC50 of LoVo/Dx cell line to that of LoVo cell line. The assay is classed as functional, Homo sapiens.
Assay [3] deals with MX1. Description: In vivo antitumor activity was measured on MX-1 human mammary carcinoma cells. TWI%=tumor weight inhibition. Optimal dose 24 mg/kg/day. Format: functional.
The test system of assay [4] is LoVo. The assay can be described thus: In vitro cytotoxicity on human colon adenocarcinoma (LoVo ) tumor cell line. The assay is classed as functional, cell-based.
In assay [5] the test system is P388. Description: In vivo antitumor activity was measured on systemic P388 murine leukemia cells. Maximum tested dose 40 mg/kg/day. The assay is classed as functional, Mus musculus. Summed up:
(§1)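 CD2F1 male mice given 10⁶ P388 leukemia cells iv (day 0); drug given iv on days 1, 4 and 7. Survival expressed as T/C% = median survival time of treated / median survival of controls × 100, reported at optimal dose (mg/kg/day) or maximum tested dose.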

The test system of assay [6] is MX1. Description: In vivo antitumor activity was measured on MX-1 human mammary carcinoma cells. TWI%=tumor weight inhibition. Maximum tested dose 90 mg/kg/day. The assay is classed as functional.
For assay [7], the system named is MX1. The assay can be described thus: In vivo antitumor activity was measured on MX-1 human mammary carcinoma cells. TWI%=tumor weight inhibition. Optimal dose 9 mg/kg/day. Format: functional.
For assay [8], the system named is P388. The assay can be described thus: In vivo antitumor activity was measured on systemic P388 murine leukemia cells. Optimal dose 4 mg/kg/day. The assay is classed as functional, Mus musculus. In outline:
as §1

The test system of assay [9] is P388. The assay can be described thus: In vivo antitumor activity was measured on systemic P388 murine leukemia cells. Optimal dose 13 mg/kg/day. Format: functional, Mus musculus. In outline:
as §1

For assay [10], the system named is MX1. The assay can be described thus: In vivo antitumor activity was measured on MX-1 human mammary carcinoma cells. TWI%=tumor weight inhibition. Optimal dose 1.3 mg/kg/day. Format: functional.
The subject of assay [11] is P388. The assay can be described thus: In vivo antitumor activity was measured on systemic P388 murine leukemia cells. Toxic deaths observed at dose 18 mg/kg/day. The assay is classed as functional, Mus musculus.
In assay [12] the test system is MX1. The assay can be described thus: In vivo antitumor activity was measured on MX-1 human mammary carcinoma cells. TWI%=tumor weight inhibition. Optimal dose 8 mg/kg/day. Format: functional.
The test system of assay [13] is P388. Description: In vivo antitumor activity was measured on systemic P388 murine leukemia cells. Optimal dose 24 mg/kg/day. Format: functional, Mus musculus. Summed up:
as §1

Assay [14] relates to MX1. The assay can be described thus: In vivo antitumor activity was measured on MX-1 human mammary carcinoma cells. TWI%=tumor weight inhibition. Optimal dose 27 mg/kg/day. Format: functional.
In assay [15] the test system is MX1. The assay can be described thus: In vivo antitumor activity was measured on MX-1 human mammary carcinoma cells. TWI%=tumor weight inhibition. Optimal dose 60 mg/kg/day. Format: functional.
For assay [16], the system named is P388. Description: In vivo antitumor activity was measured on systemic P388 murine leukemia cells. Maximum tested dose 18 mg/kg/day. Format: functional, Mus musculus. Summed up: as §1
Assay [17] concerns MX1. The assay can be described thus: In vivo antitumor activity was measured on MX-1 human mammary carcinoma cells. TWI%=tumor weight inhibition. Optimal dose 18 mg/kg/day. The assay is classed as functional.
Assay [18] relates to MX1. The assay can be described thus: In vivo antitumor activity was measured on MX-1 human mammary carcinoma cells. TWI%=tumor weight inhibition. Optimal dose 40 mg/kg/day. Format: functional.
Assay [19] relates to MX1. The assay can be described thus: In vivo antitumor activity was measured on MX-1 human mammary carcinoma cells. TWI%=tumor weight inhibition. Optimal dose 120 mg/kg/day. Format: functional.
Assay [20] deals with MX1. The assay can be described thus: In vivo antitumor activity was measured on MX-1 human mammary carcinoma cells. TWI%=tumor weight inhibition. Optimal dose 13 mg/kg/day. The assay is classed as functional.
In assay [21] the test system is P388. Description: In vivo antitumor activity was measured on systemic P388 murine leukemia cells. Optimal dose 7.5 mg/kg/day. Format: functional, Mus musculus. In outline:
as §1

Assay [22] concerns P388. The assay can be described thus: In vivo antitumor activity was measured on systemic P388 murine leukemia cells. Optimal dose at 40 mg/kg/day. Format: functional, Mus musculus. Summed up: as §1
Assay [23] deals with MX1. The assay can be described thus: Antitumor activity was measured on MX-1 human mammary carcinoma cells. TWI%=tumor weight inhibition. Optimal dose at 40 mg/kg/day. The assay is classed as functional.
For assay [24], the system named is P388. The assay can be described thus: In vivo antitumor activity was measured on systemic P388 murine leukemia cells. Maximum tested dose 20 mg/kg/day. The assay is classed as functional, Mus musculus. Summed up: as §1

In the case of `CN(C)CCCn1nc2c3c(c(NCCN(C)C)ccc31)C(=O)c1ccncc1-2`, the 50% inhibitory concentration (IC50) with LoVo/Dx (Homo sapiens) was found to be 2 mg/L (≈ 5.1 µM); in the assay with LoVo [4], 0.24 mg/L (≈ 0.611 µM). This molecule also registered a T/C in the assay with P388 [1] of 270%. Besides, the RI in the assay on LoVo [2] is reported as 8.3. This molecule gave a TWI with MX1 [3] of 55%.

In the case of `CN(C)CCCNc1ccc2c3c(nn2CCN(C)C)-c2cnccc2C(=O)c13`, the IC50 in the assay with LoVo/Dx (Homo sapiens) is 2.13 mg/L (≈ 5.43 µM); with LoVo [4], 0.33 mg/L (≈ 0.841 µM). The molecule also registered a T/C with P388 [5] of 138%. Also, the TWI in the assay on MX1 [6] is on record as 141%. Besides, in the assay with LoVo [2], the RI stood at 6.4.

In turn, `CCN(CC)CCNc1ccc2c3c(nn2CCN(C)C)-c2cnccc2C(=O)c13` gave a TWI with MX1 [7] of 35%. The values for the half-inhibitory concentration (IC50) in the assay with LoVo/Dx (Homo sapiens) and in the assay on LoVo [4] were 0.83 mg/L (≈ 2.04 µM) and 0.37 mg/L (≈ 0.91 µM), respectively. In addition, the RI with LoVo [2] is reported as 2.2. In the assay on P388 [8], this molecule gave a T/C of 175%.

As to `CNCCNc1ccc2c3c(nn2CCN(C)C)-c2cnccc2C(=O)c13`, the IC50 was 3.78 mg/L (≈ 10.4 µM) in the assay on LoVo/Dx (Homo sapiens) and 0.03 mg/L (≈ 0.0823 µM) in the assay with LoVo [4]. This molecule also yielded a T/C in the assay on P388 [9] of 262%. Also, the RI with LoVo [2] came to 126. The same molecule yielded a TWI in the assay with MX1 [10] of 68%.

Take `CN(C)CCn1nc2c3c(c(NCCCN)ccc31)C(=O)c1ccncc1-2`: the figures for the IC50 with LoVo/Dx (Homo sapiens) and with LoVo [4] were 12.5 mg/L (≈ 34.3 µM) and 1.65 mg/L (≈ 4.53 µM), respectively. For the same molecule, the T/C with P388 [11] came to 125%. Moreover, in the assay with LoVo [2], the RI stood at 7.6. Also, the TWI with MX1 [12] was determined as 73%.

For `NCCn1nc2c3c(c(NCCNCCO)ccc31)C(=O)c1ccncc1-2`, the IC50 in the assay with LoVo/Dx (Homo sapiens) is greater than 100 mg/L; with LoVo [4], 1.63 mg/L (≈ 4.45 µM). For the same molecule, the RI in the assay with LoVo [2] is greater than 61. Also, the T/C with P388 [13] is on record as 194%. Besides, the TWI with MX1 [14] is 62%.

As to `CN(C)CCNCCNc1ccc2c3c(nn2CCN(C)C)-c2cnccc2C(=O)c13`, the half-maximal inhibitory concentration (IC50) was greater than 100 mg/L with LoVo/Dx (Homo sapiens) and 3.2 mg/L (≈ 7.59 µM) in the assay on LoVo [4]. This molecule also yielded a T/C in the assay on P388 [5] of 133%. Moreover, the TWI in the assay with MX1 [15] was 25%. Further, the RI with LoVo [2] is recorded as greater than 31.

`CN(C)CCn1nc2c3c(c(NCCN4CCNCC4)ccc31)C(=O)c1ccncc1-2`: the 50% inhibitory concentration (IC50) in the assay on LoVo/Dx (Homo sapiens) is greater than 100 mg/L; in the assay on LoVo [4], 4.83 mg/L (≈ 11.5 µM). The same molecule had a T/C in the assay on P388 [16] of 113%. The RI in the assay on LoVo [2] came to 21. In the assay on MX1 [17], this molecule returned a TWI of 14%.

On to `CN(C)CCn1nc2c3c(c(NCCO)ccc31)C(=O)c1ccncc1-2`, for which the half-inhibitory concentration (IC50) in the assay on LoVo/Dx (Homo sapiens) turned out to be 13.6 mg/L (≈ 38.7 µM); in the assay on LoVo [4], 0.32 mg/L (≈ 0.911 µM). In the assay with MX1 [18], the TWI is 97%. In the assay on P388 [5] (in the assay text read “Maximum tested dose 12 mg/kg/day” for “Maximum tested dose 40 mg/kg/day”), this molecule registered a T/C of 167%. Moreover, the RI in the assay with LoVo [2] was 42.5.

Turning to `CN(C)CCn1nc2c3c(c(NCCn4ccnc4)ccc31)C(=O)c1ccncc1-2`, the IC50 is greater than 100 mg/L in the assay on LoVo/Dx (Homo sapiens) and 1.1 mg/L (≈ 2.74 µM) in the assay on LoVo [4]. This molecule yielded a T/C in the assay on P388 [5] of 150%. Moreover, the RI with LoVo [2] was greater than 91. The molecule further displayed a TWI with MX1 [19] of 70%.

As for `NCCNc1ccc2c3c(nn2CCN)-c2cnccc2C(=O)c13`, the results for the concentration for half-maximal inhibition (IC50) in the assay on LoVo/Dx (Homo sapiens) and in the assay with LoVo [4] were 15.4 mg/L (≈ 47.8 µM) and 0.86 mg/L (≈ 2.67 µM), respectively. The molecule also gave a TWI in the assay on MX1 [20] of 70%. Further, in the assay with LoVo [2], the RI came out at 18. The T/C in the assay on P388 [21] was determined as 194%.

In the case of `O=C1c2ccncc2-c2nn(CCNCCO)c3ccc(NCCNCCO)c1c23`, the T/C with P388 [22] turned out to be 165%. Further, the figures for the half-maximal inhibitory concentration (IC50) with LoVo/Dx (Homo sapiens) and with LoVo [4] were greater than 100 mg/L and 4.5 mg/L (≈ 11 µM), respectively. The RI with LoVo [2] was greater than 22. Besides, the TWI in the assay with MX1 [23] is reported as 89%.

As to `CN(C)CCn1nc2c3c(c(NCCNS(C)(=O)=O)ccc31)C(=O)c1ccncc1-2`, the results for the half-maximal inhibitory concentration (IC50) in the assay on LoVo/Dx (Homo sapiens) and in the assay with LoVo [4] were greater than 100 mg/L and 4.1 mg/L (≈ 9.57 µM), respectively. In the assay on MX1 [15], the TWI was 90%. For the same molecule, the RI with LoVo [2] is on record as greater than 24. The T/C in the assay with P388 [24] is listed as 111%.
